# Tested on: Mycobacterium tuberculosis
# Test: Antitubercular activity against Mycobacterium tuberculosis H37Rv by agar dilution method
# Format: functional
# Method in brief: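 Twofold serial dilutions of compound incorporated into Middlebrook 7H11 agar with OADC supplement, in duplicate wells, at final 12.5, 6.25, 3.125 and 1.56 µg/mL. A known CFU of H37Rv culture was spread on the agar surface, and plates were incubated at 37 °C in 5% CO2. MIC was taken as the lowest concentration giving complete inhibition of colonies.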
row,SMILES,MIC
1,CCN(CC)CCOc1ccc(C(c2ccc(Cl)cc2)c2cccs2)cc1 (configuration not stated),3.12 µg/mL
2,CSc1ccc(C(c2ccc(OCCN(C)C)cc2)c2cccs2)cc1 (configuration not stated),> 12.5 µg/mL
3,COc1cccc(C(c2ccc(O)cc2)c2cccs2)c1 (configuration not stated),> 12.5 µg/mL
4,CSc1ccc(C(c2ccc(OCCN3CCOCC3)cc2)c2cccs2)cc1 (configuration not stated),> 12.5 µg/mL
5,COc1ccc(C(c2ccc(OCCN(C)C)cc2)c2cccs2)cc1 (configuration not stated),12.5 µg/mL
6,CCN(CC)CCOc1ccc(C(c2ccc(SC)cc2)c2cccs2)cc1 (configuration not stated),3.12 µg/mL
7,CO[C@H]1/C=C/O[C@@]2(C)Oc3c(C)c(O)c4c(O)c(c(/C=N/N5CCN(C)CC5)c(O)c4c3C2=O)NC(=O)/C(C)=C\C=C\[C@H](C)[C@H](O)[C@@H](C)[C@@H](O)[C@@H](C)[C@H](OC(C)=O)[C@@H]1C [RIFAMPIN],0.1 µg/mL
8,COc1ccc(C(c2ccc(OCC(O)CN3CCCC3)cc2)c2cccs2)cc1 (configuration not stated),> 12.5 µg/mL
9,CN(C)CCOc1ccc(C(c2ccc(Cl)cc2)c2cccs2)cc1 (configuration not stated),6.25 µg/mL
10,COc1ccc(C(c2cccs2)c2ccccc2OCCN2CCCCCC2)cc1 (configuration not stated),> 12.5 µg/mL
11,COc1ccc(C(c2ccc(OCC(O)CNCCc3ccc(OC)c(OC)c3)cc2)c2cccs2)cc1 (configuration not stated),> 12.5 µg/mL
12,COc1cccc(C(c2ccc(OCCN3CCCCCC3)cc2)c2cccs2)c1 (configuration not stated),3.12 µg/mL
13,COc1ccc(C(c2cccs2)c2ccccc2OCCN(C)C)cc1 (configuration not stated),> 12.5 µg/mL
14,COc1ccc(C(c2cccs2)c2ccccc2OCCN2CCCC2)cc1 (configuration not stated),> 12.5 µg/mL
15,CCN(CC)CCCNCC(O)COc1ccc(C(c2ccc(OC)cc2)c2cccs2)cc1 (configuration not stated),> 12.5 µg/mL
16,COc1ccc(C(c2ccc(OCC(O)CN3CCSCC3)cc2)c2cccs2)cc1 (configuration not stated),> 12.5 µg/mL
17,COc1ccc(C(c2ccc(O)cc2)c2cccs2)cc1 (configuration not stated),3.12 µg/mL
18,CSc1ccc(C(c2ccc(OCCN3CCCCCC3)cc2)c2cccs2)cc1 (configuration not stated),3.12 µg/mL
19,COc1ccc(C(c2ccc(OCC(O)CNC3CCCCC3)cc2)c2cccs2)cc1 (configuration not stated),12.5 µg/mL

row,SMILES,MIC
1,COc1ccc(C(c2ccc(OCC(O)CN3CCN(c4ccccn4)CC3)cc2)c2cccs2)cc1 (configuration not stated),> 12.5 µg/mL
2,COc1ccc(C(c2ccc(OCC(O)CNCCCN3CCOCC3)cc2)c2cccs2)cc1 (configuration not stated),> 12.5 µg/mL
3,COc1ccc(C(c2ccc(OCCN3CCCCCC3)cc2)c2cccs2)cc1 (configuration not stated),12.5 µg/mL
4,CCN(CC)CCOc1ccccc1C(c1ccc(OC)cc1)c1cccs1 (configuration not stated),> 12.5 µg/mL
5,COc1cccc(C(c2ccc(OCCN3CCOCC3)cc2)c2cccs2)c1 (configuration not stated),12.5 µg/mL
6,COc1ccc(C(c2ccc(OCCN3CCOCC3)cc2)c2cccs2)cc1 (configuration not stated),> 12.5 µg/mL
7,COc1ccc(C(c2ccc(OCC(O)CNCCCn3ccnc3)cc2)c2cccs2)cc1 (configuration not stated),> 12.5 µg/mL
8,COc1ccc(C(c2ccc(OCC(O)CN3CCN(Cc4ccccc4)CC3)cc2)c2cccs2)cc1 (configuration not stated),> 12.5 µg/mL
9,CCN(CC)CCOc1ccc(C(c2cccc(OC)c2)c2cccs2)cc1 (configuration not stated),3.12 µg/mL
10,COc1ccc(C(c2ccc(OCC(O)CN3CCCCC3)cc2)c2cccs2)cc1 (configuration not stated),12.5 µg/mL
11,Clc1ccc(C(c2ccc(OCCN3CCOCC3)cc2)c2cccs2)cc1 (configuration not stated),12.5 µg/mL
12,COc1cccc(C(c2ccc(OCCN(C)C)cc2)c2cccs2)c1 (configuration not stated),12.5 µg/mL
13,CCN(CC)CCOc1ccc(C(c2ccc(OC)cc2)c2cccs2)cc1 (configuration not stated),6.25 µg/mL
14,COc1ccc(C(c2ccc(OCC(O)CN3CCN(C)CC3)cc2)c2cccs2)cc1 (configuration not stated),> 12.5 µg/mL
15,COc1ccc(C(c2cccs2)c2ccccc2OCCN2CCCCC2)cc1 (configuration not stated),> 12.5 µg/mL
16,NNC(=O)c1ccncc1 [ISONIAZID],0.05 µg/mL
17,Oc1ccc(C(c2ccc(Cl)cc2)c2cccs2)cc1 (configuration not stated),> 12.5 µg/mL
18,CSc1ccc(C(c2ccc(O)cc2)c2cccs2)cc1 (configuration not stated),> 12.5 µg/mL
